Reference: ChEMBL document CHEMBL1240424, “Design and synthesis of potent inhibitors of beta-ketoacyl-acyl carrier protein synthase III (FabH) as potential antibacterial agents” (Eur J Med Chem, 2010)

How the values were obtained:
[1] = tested on: Escherichia coli; assay: Antibacterial activity against Escherichia coli after 24 hrs by MTT assay; type: functional
Outline: (§1)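 Broth microdilution in Mueller–Hinton medium. Compounds from a 100 μg/mL DMSO stock were serially diluted, and inoculum was about 10⁵ cfu/mL. Plates were incubated 24 h at 37 °C and MIC was read visually. MTT (2 mg/mL in PBS pH 7.4) was then added for 4–5 h at room temperature, dye extracted with acidified isopropanol for 12 h, and OD read at 550 nm.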

[2] = tested on: Pseudomonas fluorescens; assay: Antibacterial activity against Pseudomonas fluorescens after 24 hrs by MTT assay; type: functional; outline: as §1
[3] = tested on: Bacillus subtilis; assay: Antibacterial activity against Bacillus subtilis after 24 hrs by MTT assay; type: functional; outline: as §1
[4] = tested on: Staphylococcus aureus; assay: Antibacterial activity against Staphylococcus aureus after 24 hrs by MTT assay; type: functional; outline: as §1
[5] = Inhibition of Escherichia coli N-terminal His-tagged FabH expressed in Escherichia coli BL21(DE3) after 25 mins
Outline: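 His-tagged E. coli FabH was Ni-NTA purified. Reaction: 1 nM FabH, 2.5 μM holo-ACP, 20 mM sodium phosphate pH 7.0, 0.5 mM DTT, 0.25 mM MgCl₂. Started with 25 μM acetyl-CoA plus [³H]acetyl-CoA and run 25 min. Stopped with cold 50% TCA, pellet washed and dissolved in NaOH, ³H counted by scintillation. Inhibitors added from DMSO, final ≤2% DMSO, to give IC50.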

IC50 [5] [µM] | SMILES | Activity [1] [µg/mL] | Activity [2] [µg/mL] | Activity [3] [µg/mL] | Activity [4] [µg/mL]
8.6 | Oc1ccc(F)cc1/C=N/c1ccccc1F | 6.25 | 6.25 | 12.5 | 6.25
– | CN(C)CCC/N=C/c1cc(F)ccc1O | >100 | >100 | >100 | >100
– | Oc1ccc(F)cc1/C=N/CCN1CCOCC1 | 25 | 25 | 50 | 50
7.4 | Oc1ccc(F)cc1/C=N/C1CCCCC1 | 6.25 | 12.5 | 25 | 12.5
– | NC[C@H]1O[C@H](O[C@H]2[C@H](O)[C@@H](O[C@H]3O[C@H](CO)[C@@H](O)[C@H](N)[C@H]3O)[C@H](N)C[C@@H]2N)[C@H](O)[C@@H](O)[C@@H]1O [KANAMYCIN] | 3.13 | 3.13 | 1.56 | 1.56
2.7 | Oc1ccc(CC/N=C/c2cc(F)ccc2O)cc1 | 1.56 | 3.13 | 6.25 | 1.56
– | O=[N+]([O-])c1ccc(/N=C/c2cc(F)ccc2O)cc1 | >100 | >100 | >100 | >100
– | Oc1ccc(F)cc1/C=N/c1ccc(Br)cc1 | 25 | 25 | 50 | 50
– | Cc1ccc(/N=C/c2cc(F)ccc2O)cc1 | 50 | 50 | >100 | 100
48.5 | Oc1ccc(F)cc1/C=N/CCN1CCNCC1 | 12.5 | 25 | 50 | 25
– | Oc1ccc(F)cc1/C=N/CCCN1CCOCC1 | >100 | >100 | >100 | >100
28.6 | Oc1ccc(F)cc1/C=N/c1ccc(F)cc1 | 12.5 | 12.5 | 25 | 12.5
11.7 | Oc1ccc(F)cc1/C=N/c1ccccc1Cl | 6.25 | 12.5 | 12.5 | 12.5
6.8 | Oc1ccc(F)cc1/C=N/CC1CCCCC1 | 6.25 | 6.25 | 12.5 | 25
– | Oc1ccc(/N=C/c2cc(F)ccc2O)cc1 | >100 | >100 | >100 | >100
– | CCN(CC)CCC/N=C/c1cc(F)ccc1O | >100 | >100 | >100 | >100
– | Oc1ccc(F)cc1/C=N/c1ccccn1 | 50 | 100 | >100 | 100
42.5 | Oc1ccc(F)cc1/C=N/c1ccc(Cl)cc1 | 12.5 | 25 | 50 | 25
18.4 | Oc1ccc(F)cc1/C=N/C1CCCC1 | 12.5 | 12.5 | 25 | 25
– | CC(C)c1ccc(/N=C/c2cc(F)ccc2O)cc1 | >100 | 100 | >100 | >100
– | Oc1ccc(F)cc1/C=N/C1CCN(Cc2ccccc2)CC1 | >100 | >100 | >100 | >100
